High-throughput results as filed in PubChem BioAssay.
OXTR agonist: agonists of human oxytocin receptor; P30559; CHO-OTR cells, Fluo-8 calcium fluorescence; normalized: DMSO 0%, oxytocin 100%; activation, % at 3 µM; 0.32% of 320,000 active;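 active means activation above the mean of all tested compounds plus 3 SD, cutoff set per screening run, cut at about 20% in these data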;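 further: peak over basal fluorescence ratio from a 100 s FLIPR kinetic read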
TAAR1 ag: human TAAR1 agonism. Q96RJ0. CHO RD-HGA16 TAAR1, Fluo-8 calcium fluorescence; vehicle wells 0%, saturating PEA agonist 100%. activation, % at 3 µM. 0.99% of 360,000 active. AID 624467;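 active means activation above the mean activation of all test compounds in the run plus 3 SD, cut at about 38% in these data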
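Test system: RD-HGA16 (CHO) cells co-expressing Gα16 and hTAAR1; dosing: one-point dosing at 3 µM (nominal); timing: 17-24 h seeding, 75 min 37 °C dye, 30 min RT; signal: kinetic Fluo-8 calcium fluorescence; read-out basis: % activation relative to PEA EC100 response; controls: DMSO and PEA EC100; replicates: n 1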
OXTR potentiate: potentiators of human oxytocin receptor. activation, % at 3 µM. P30559. 0.061% of 320,000 active. CHO-OTR cells, Fluo-8 calcium fluorescence, potentiator mode; 0% = oxytocin EC15, 100% = EC100;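 active means activation above that plate's cutoff, the mean activation of tested compounds plus 3 SD, cut at about 6.6% in these data, passing the limit was not always enough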;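 further: 100% uses oxytocin at 75 nM as the full agonist control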
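assay system = CHO-OTR cells, human receptor | schedule = compound 6 min at room temperature before oxytocin, 100 s read | detection = Fluo-8 intracellular calcium fluorescence, ex 470-495, em 515-575 nm | evaluation = normalized max/min fluorescence ratio, % activation | control set = EC15 oxytocin alone as 0%, 75 nM oxytocin (EC100) as 100%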
V1R ag counter: activates human V1a receptor in oxytocin agonist counter-screen. 0.25% of 320,000 active. activation, % at 3 µM. P37288. CHO-V1R cells, Fluo-8 calcium fluorescence, agonist mode; 0% DMSO, 100% 3 nM vasopressin;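 active means activation above the mean activation of all tested compounds plus 3 SD, per screening run, cut at about 20% in these data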;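 further: signal is peak over basal fluorescence ratio across a 100 second FLIPR read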
Target sequence (P37288 whole entry, looked up): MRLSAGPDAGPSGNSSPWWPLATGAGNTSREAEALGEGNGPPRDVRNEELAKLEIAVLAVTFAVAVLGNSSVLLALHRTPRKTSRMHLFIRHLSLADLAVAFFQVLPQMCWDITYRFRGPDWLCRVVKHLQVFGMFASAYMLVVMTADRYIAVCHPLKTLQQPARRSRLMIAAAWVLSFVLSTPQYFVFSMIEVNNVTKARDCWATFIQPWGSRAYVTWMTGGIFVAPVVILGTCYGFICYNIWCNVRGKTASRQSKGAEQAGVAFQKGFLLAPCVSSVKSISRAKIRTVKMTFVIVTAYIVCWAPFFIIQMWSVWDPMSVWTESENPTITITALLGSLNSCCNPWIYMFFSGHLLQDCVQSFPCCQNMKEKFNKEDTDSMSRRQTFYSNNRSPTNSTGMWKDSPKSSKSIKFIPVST
TAAR1 antag: antagonists of human TAAR1. Q96RJ0. CHO RD-HGA16 TAAR1, Fluo-8 calcium fluorescence, antagonist. inhibition, % at 3 µM. 1.5% of 360,000 active;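 active means inhibition above a per-plate cutoff, the mean inhibition of test compounds on that plate plus 3 SD, cut at about 49% in these data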;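 further: 0% = DMSO plus EC80 beta-PEA response and 100% = DMSO alone without agonist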
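Assay system: RD-HGA16 CHO cells with stable hTAAR1 and Gα16 / Reagent: EC80 β-phenethylamine stimulus / Doses: 3 µM, single point / Timing: dye loading 75 min at 37 °C, then 30 min room temperature / Measured by: Fluo-8 intracellular calcium dye fluorescence, real-time kinetic reads / Controls: vehicle wells and EC80 agonist wells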
nonsel antag count: nonselective antagonist in TAAR1 antagonist counter-screen. shares compounds with TAAR1 antag. counterscreen cell line, calcium fluorescence, antagonist mode. inhibition, % at 3 µM. 77% of 2,400 active. AID 651780; in the data active means inhibition above about 22%;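 further: CHO-Ga16 host cells stimulated with ATP at an EC80 level; 0% = agonist EC80 plus vehicle and 100% = vehicle without agonist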
TAAR1 antag conf: confirmation of human TAAR1 antagonists; 40% of 2,400 active; AID 651785; inhibition, % at 3 µM; shares compounds with TAAR1 antag; TAAR1-expressing cells, fluorescence antagonist read-out; in the data active means inhibition above about 49%;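 further: CHO-Ga16 host cells challenged with agonist PEA near its EC80; 0% = agonist at EC80 plus vehicle and 100% = vehicle with no agonist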
Ga16 ag counter: nonselective Ga16 agonist in TAAR1 antagonist counter-screen; activation, % at 3 µM; shares compounds with TAAR1 antag; Ga16-expressing cells, calcium fluorescence, agonist counterscreen; 18% of 2,400 active; AID 651953; in the data active means activation above about 12%;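 further: 0% = vehicle wells and 100% = saturating stimulus response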
TAAR1 ag counter: counter-screen for human TAAR1 antagonists: TAAR1 agonists; 2% of 2,400 active; shares compounds with TAAR1 antag; hTAAR1 cell line, fluorescence activation, agonist mode; AID 651955; activation, % at 3 µM; in the data active means activation above about 37%;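 further: CHO cells stably expressing TAAR1 with calcium dye readout; 0% = DMSO vehicle and 100% = full agonist response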
* = called active by the depositor. Sampled rows, rich in hits. Any-hit rate of the full collection: about 2.3%.

Results for C=CCNc1nc(N)c(C(=C(C#N)C#N)c2ccc(Br)cc2)s1 ?
OXTR agonist: 1; TAAR1 ag: 9; OXTR potentiate: -10; V1R ag counter: 1; TAAR1 antag: 68*; nonsel antag count: 27*; TAAR1 antag conf: 62*; Ga16 ag counter: 6; TAAR1 ag counter: 15

What do the screens show for `COc1ccc(OCC(O)CNS(=O)(=O)c2ccc(C)cc2)cc1` (centres undefined)?
OXTR agonist: 2; TAAR1 ag: 2; OXTR potentiate: -2; V1R ag counter: -2; TAAR1 antag: -13

What do the screens show for `C[C@H]1COc2cc(N3CCCC3)ccc2S(=O)(=O)N1`?
TAAR1 ag: 0; TAAR1 antag: -2

Results for Cc1cc(C)c2[nH]c(C)c(CN3CCCCCC3)c(=O)c2c1 ?
OXTR agonist: 1; TAAR1 ag: 4; OXTR potentiate: 2; V1R ag counter: 0; TAAR1 antag: -20

What do the screens show for `COc1ccc(C)cc1-n1nnnc1SCc1nc2ccccc2s1`?
OXTR agonist: 2; TAAR1 ag: 16; OXTR potentiate: -18; V1R ag counter: 5; TAAR1 antag: 54*; nonsel antag count: 27*; TAAR1 antag conf: 27; Ga16 ag counter: 6; TAAR1 ag counter: 3

What do the screens show for `CC(CC(=O)N(C)CC(=O)Nc1ccc(N2CCOCC2)cc1)c1ccccc1` (centres undefined)?
OXTR agonist: 1; TAAR1 ag: 4; OXTR potentiate: -6; V1R ag counter: 0; TAAR1 antag: -16

What do the screens show for `CC(C)c1ccc(S(=O)(=O)N2CCN(C(=O)CCc3nc4ccccc4c(=O)[nH]3)CC2)cc1`?
TAAR1 ag: 5; TAAR1 antag: 6

How did Cc1ccc(-c2cc(-c3ccc(F)cc3)c(C#N)c(N)n2)o1 do in these assays?
OXTR agonist: -1; TAAR1 ag: -1; OXTR potentiate: -11; V1R ag counter: 0; TAAR1 antag: 57*; nonsel antag count: 17; TAAR1 antag conf: 35; Ga16 ag counter: -1; TAAR1 ag counter: -2

How did CCC(=O)N(CCc1ccccc1C)Cc1cc2ccc(C)cc2[nH]c1=O do in these assays?
OXTR agonist: 1; TAAR1 ag: 20; OXTR potentiate: -18; V1R ag counter: 1; TAAR1 antag: 60*; nonsel antag count: 28*; TAAR1 antag conf: 49*; Ga16 ag counter: 11; TAAR1 ag counter: 13

How did COC(=O)c1ccc(NC(=O)c2cccc(N3C(=O)C4C5C=CC(C6CC56)C4C3=O)c2)cc1 (centres undefined) do in these assays?
OXTR agonist: 5; TAAR1 ag: 13; OXTR potentiate: -13; V1R ag counter: 6; TAAR1 antag: 65*; nonsel antag count: 58*; TAAR1 antag conf: 75*; Ga16 ag counter: 15*; TAAR1 ag counter: 12

What do the screens show for `COc1cc(C(=O)NCCOc2cccc3cccnc23)cc(OC)c1OC`?
OXTR agonist: 1; TAAR1 ag: 20; OXTR potentiate: -11; V1R ag counter: 3; TAAR1 antag: 74*; nonsel antag count: 34*; TAAR1 antag conf: 55*; Ga16 ag counter: 11; TAAR1 ag counter: 12

Results for C[C@@H](C(=O)N1CCN(C(=O)OC(C)(C)C)CC1)n1cc(CCC(=O)O)nn1 ?
OXTR agonist: 6; TAAR1 ag: 5; OXTR potentiate: -1; V1R ag counter: 0; TAAR1 antag: 12

What do the screens show for `O=C(/C=C1\C(=O)Nc2ccccc21)/C=C1\C(=O)Nc2ccccc21`?
TAAR1 ag: 34; TAAR1 antag: 60*; nonsel antag count: 35*; TAAR1 antag conf: 36; Ga16 ag counter: 8; TAAR1 ag counter: 24

How did Cc1ccc(-c2csc(N3CCN(CCCn4c(-c5ccncc5)nc5ccccc54)CC3)n2)cc1 do in these assays?
OXTR agonist: -3; TAAR1 ag: 11; OXTR potentiate: -8; V1R ag counter: -2; TAAR1 antag: 55*; nonsel antag count: 25*; TAAR1 antag conf: 47; Ga16 ag counter: 4; TAAR1 ag counter: 1

What do the screens show for `CCCCOCC1CN(CCCC)S(=O)(=O)c2c(cccc2N2CCCC2)O1` (centres undefined)?
TAAR1 ag: 1; TAAR1 antag: -20

What do the screens show for `C[C@H](O)[C@@H]1CN2CCc3c([nH]c4c(-c5ccccc5)cccc34)[C@@H]2C[C@@H]1N(C)C(=O)Nc1ccccc1`?
TAAR1 ag: 16; TAAR1 antag: -19

How did CC(C)(C)C(=O)Nc1nnc(SCC(=O)NC2CCCC2)s1 do in these assays?
OXTR agonist: 1; TAAR1 ag: 1; OXTR potentiate: -6; V1R ag counter: 2; TAAR1 antag: 7

What do the screens show for `CCN(CC(=O)NCc1cccs1)C(=O)c1ccc(S(=O)(=O)N(C)c2ccccc2)cc1`?
OXTR agonist: 3; TAAR1 ag: 4; OXTR potentiate: -9; V1R ag counter: 1; TAAR1 antag: 16

What do the screens show for `CCOC(=O)Cn1c(=O)oc2cc(S(=O)(=O)N(C)Cc3ccccc3)ccc21`?
OXTR agonist: 4; TAAR1 ag: 16; OXTR potentiate: -6; V1R ag counter: 5; TAAR1 antag: 65*; nonsel antag count: 19; TAAR1 antag conf: 47; Ga16 ag counter: 11; TAAR1 ag counter: 11

Results for O=C(NCCc1c[nH]c2ccccc12)/C(=C\c1cccnc1)NC(=O)c1ccco1 ?
OXTR agonist: 0; TAAR1 ag: 4; OXTR potentiate: 1; V1R ag counter: 1; TAAR1 antag: 8

How did O=C(Nc1ccc(Cl)cc1)N(Cc1cccs1)Cc1cccs1 do in these assays?
OXTR agonist: -1; TAAR1 ag: 14; OXTR potentiate: -16; V1R ag counter: 4; TAAR1 antag: 71*; nonsel antag count: 29*; TAAR1 antag conf: 45; Ga16 ag counter: 5; TAAR1 ag counter: 1

What do the screens show for `O=C(Nc1ccncc1)c1cccc(F)c1`?
OXTR agonist: 0; TAAR1 ag: 3; OXTR potentiate: -14; V1R ag counter: 1; TAAR1 antag: 0
